Consider 1 compound from ChEMBL document CHEMBL4229460, “Design and biological evaluation of novel hybrids of 1, 5-diarylpyrazole and Chrysin for selective COX-2 inhibition” (Bioorg Med Chem, 2018).

For assay [1], the target named is T1, Prostaglandin G/H synthase 2 (Homo sapiens, UniProt P35354).
T1 sequence (P35354 whole entry): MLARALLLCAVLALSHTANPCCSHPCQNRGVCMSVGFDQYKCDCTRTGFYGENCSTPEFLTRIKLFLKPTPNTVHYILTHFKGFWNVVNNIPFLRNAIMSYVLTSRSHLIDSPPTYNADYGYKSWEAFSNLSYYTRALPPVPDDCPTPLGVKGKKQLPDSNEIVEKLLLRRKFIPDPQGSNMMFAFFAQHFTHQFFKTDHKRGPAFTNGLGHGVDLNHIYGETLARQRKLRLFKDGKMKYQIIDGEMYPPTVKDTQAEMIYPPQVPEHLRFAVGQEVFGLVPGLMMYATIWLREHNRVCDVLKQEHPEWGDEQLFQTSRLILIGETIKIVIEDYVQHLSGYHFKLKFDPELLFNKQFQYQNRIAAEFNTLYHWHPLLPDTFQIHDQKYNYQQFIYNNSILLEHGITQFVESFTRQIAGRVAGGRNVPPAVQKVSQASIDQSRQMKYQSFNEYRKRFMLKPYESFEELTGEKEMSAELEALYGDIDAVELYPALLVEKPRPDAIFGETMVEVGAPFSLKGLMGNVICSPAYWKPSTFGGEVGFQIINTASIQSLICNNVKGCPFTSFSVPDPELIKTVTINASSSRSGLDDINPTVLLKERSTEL
Nature of the assay: Inhibition of COX2 (unknown origin) using arachidonic acid as substrate pretreated for 10 mins followed by substrate addition and measured after 2 mins by ELISA.

The subject of the next assay is B16-F10. Kind of assay: Antiproliferative activity against mouse B16F10 cells after 48 hrs by MTT assay. The following applies: B16-F10, 48 h. It is filed as functional, cell-based. The method in brief:
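Cells kept in DMEM with 10% FBS, penicillin/streptomycin, 37 °C, 5% CO₂. Seeded at 5 × 10⁴ cells/well and allowed to adhere 12 h. Exposed to 0, 0.1, 1, 10 and 100 μM (final) for 48 h. Viability read by MTT reduction at OD 570 nm with 630 nm reference. IC50 reported as mean ± SD of three independent experiments.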

The subject of assay [2] is HeLa. Nature of the assay: Induction of apoptosis in human HeLa cells assessed as live cells at 2.5 uM after 24 hrs by Annexin-V-FITC/propidium iodide staining based flow cytometry (reference value: 94.6%). The format is functional. The method in brief: (§1)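 HeLa seeded at 2 × 10⁵ cells/well. Dose series was 0, 1.25, 2.5, 5 and 10 μM for 24 h; time course was 5 μM for 12, 24, 36 or 48 h. Trypsinized and washed in ice-cold PBS, then stained in binding buffer with Annexin V-FITC and PI for 10 min in the dark. Flow cytometry scored early (Annexin⁺/PI⁻) and late (Annexin⁺/PI⁺) apoptotic cells.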

The test system of assay [3] is HeLa. Kind of assay: Induction of apoptosis in human HeLa cells assessed as early apoptotic cells at 2.5 uM after 24 hrs by Annexin-V-FITC/propidium iodide staining based flow cytometry (reference value: 2.98%). It is filed as functional. The method in brief:
as §1
Background: A flow cytometer gives signals particle by particle.

The subject of assay [4] is HeLa. Nature of the assay: Induction of apoptosis in human HeLa cells assessed as live cells at 5 uM after 24 hrs by Annexin-V-FITC/propidium iodide staining based flow cytometry (reference value: 94.6 to 95.1%). It is filed as functional. The method in brief:
as §1

In assay [5] the test system is HeLa. Nature of the assay: Induction of apoptosis in human HeLa cells assessed as late apoptotic cells at 5 uM after 24 hrs by Annexin-V-FITC/propidium iodide staining based flow cytometry (reference value: 1.72 to 2.57%). The format is functional. The method in brief:
as §1

Assay [6] concerns HeLa. Kind of assay: Induction of apoptosis in human HeLa cells assessed as necrotic cells at 5 uM after 24 hrs by Annexin-V-FITC/propidium iodide staining based flow cytometry (reference value: 0.242 to 1.12%). It is filed as functional. The method in brief: (§2)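 HeLa cells in DMEM with 10% FBS, penicillin/streptomycin, 37 °C, 5% CO₂; seeded 2 × 10⁵ cells/well in six-well plates, treated at 0, 1.25, 2.5, 5 and 10 μM for 24 h, or at 5 μM for 12, 24, 36 or 48 h. Cells trypsinized, washed in ice-cold PBS, stained in binding buffer with Annexin V-FITC and PI for 10 min in the dark, then analyzed by flow cytometry.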

Assay [7] relates to HeLa. Kind of assay: Induction of apoptosis in human HeLa cells assessed as live cells at 10 uM after 24 hrs by Annexin-V-FITC/propidium iodide staining based flow cytometry (reference value: 94.6%). It is filed as functional. A digest of the protocol:
as §1

Assay [8] has as its system HeLa. Nature of the assay: Induction of apoptosis in human HeLa cells assessed as late apoptotic cells at 10 uM after 24 hrs by Annexin-V-FITC/propidium iodide staining based flow cytometry (reference value: 1.72%). It is filed as functional. A digest of the protocol:
as §1

Assay [9] deals with HeLa. Kind of assay: Induction of apoptosis in human HeLa cells assessed as necrotic cells at 10 uM after 24 hrs by Annexin-V-FITC/propidium iodide staining based flow cytometry (reference value: 0.242%). It is filed as functional. The method in brief: as §1
Assay [10] has as its system HeLa. Kind of assay: Induction of apoptosis in human HeLa cells assessed as live cells at 5 uM after 12 hrs by Annexin-V-FITC/propidium iodide staining based flow cytometry (reference value: 95.1%). The format is functional. A digest of the protocol: as §1
For assay [11], the system named is HeLa. Nature of the assay: Induction of apoptosis in human HeLa cells assessed as necrotic cells at 5 uM after 12 hrs by Annexin-V-FITC/propidium iodide staining based flow cytometry (reference value: 1.12%). It is filed as functional. A digest of the protocol:
as §1

Assay [12] concerns HeLa. Kind of assay: Induction of apoptosis in human HeLa cells assessed as late apoptotic cells at 5 uM after 36 hrs by Annexin-V-FITC/propidium iodide staining based flow cytometry (reference value: 2.57%). It is filed as functional. The method in brief:
as §1

The subject of assay [13] is HeLa. Kind of assay: Induction of apoptosis in human HeLa cells assessed as necrotic cells at 5 uM after 36 hrs by Annexin-V-FITC/propidium iodide staining based flow cytometry (reference value: 1.12%). The format is functional. A digest of the protocol:
as §2

Assay [14] deals with HeLa. Kind of assay: Induction of apoptosis in human HeLa cells assessed as late apoptotic cells at 5 uM after 48 hrs by Annexin-V-FITC/propidium iodide staining based flow cytometry (reference value: 2.57%). It is filed as functional. The method in brief:
as §1

Assay [15] deals with HeLa. Nature of the assay: Disruption of mitochondrial membrane potential in human HeLa cells assessed as collapse of the mitochondrial membrane potential at 2.5 uM after 12 hrs by JC1 staining based flow cytometry (reference value: 0.768%). The format is functional.
In assay [16] the test system is HeLa. Nature of the assay: Disruption of mitochondrial membrane potential in human HeLa cells after 12 hrs by JC1 staining based flow cytometry. The format is functional, cell-based.
In assay [17] the test system is HeLa. Nature of the assay: Cell cycle arrest in human HeLa cells assessed as accumulation at G1 phase at 1.25 uM after 24 hrs by propidium iodide staining based flow cytometry (reference value: 55.51%). It is filed as functional.
Assay [18] concerns HeLa. Kind of assay: Cell cycle arrest in human HeLa cells assessed as accumulation at G1 phase at 5 uM after 24 hrs by propidium iodide staining based flow cytometry (reference value: 55.51%). It is filed as functional.
Assay [19] deals with HeLa. Kind of assay: Cell cycle arrest in human HeLa cells assessed as accumulation at S phase at 5 uM after 24 hrs by propidium iodide staining based flow cytometry (reference value: 18.16%). The format is functional.
The test system of assay [20] is HeLa. Nature of the assay: Cell cycle arrest in human HeLa cells assessed as accumulation at G2/M phase at 5 uM after 24 hrs by propidium iodide staining based flow cytometry (reference value: 21.45%). It is filed as functional.
Assay [21] has as its system HeLa. Nature of the assay: Cell cycle arrest in human HeLa cells assessed as accumulation at S phase at 10 uM after 24 hrs by propidium iodide staining based flow cytometry (reference value: 18.16%). It is filed as functional.
In assay [22] the test system is HeLa. Kind of assay: Cell cycle arrest in human HeLa cells assessed as accumulation at G2/M phase at 10 uM after 24 hrs by propidium iodide staining based flow cytometry (reference value: 21.45%). The format is functional.

Turning to `COc1ccc(-c2cc(COC(=O)COc3cc(O)c4c(=O)cc(-c5ccccc5)oc4c3)nn2-c2ccc(C)cc2)cc1`, the IC50 (commonly the midpoint of a concentration-inhibition curve) in assay [1] came to 0.23 µM; in the assay with B16-F10, 10.4 µM. The Activity is 74.5% in the assay on HeLa [2]; 16.6% with HeLa [3]; 43.7 - 57.3% in the assay on HeLa [4]; 0.9 - 7.15% with HeLa [5]; 0.073 - 0.427% in the assay with HeLa [6]; 51.4% in the assay with HeLa [7]. Besides, the Activity with HeLa [8] is 11.5%; with HeLa [9] it was 0.325%; in the assay on HeLa [10], 67.7%; with HeLa [11] it was 1.71%; with HeLa [12] it was 7.82%; in the assay on HeLa [13], 2.08%. Besides, the Activity is 7.54% with HeLa [14]; 5.61% with HeLa [15]; “Dose-dependent effect” in the assay on HeLa [16]; 62.63% with HeLa [17]; 72.83% in the assay with HeLa [18]; 15.67% in the assay with HeLa [19]. The values for the Activity in the assay with HeLa [20], in the assay with HeLa [21] and in the assay with HeLa [22] were 8.16%, 14.82% and 5.24%, respectively.
